By inhibition is commonly meant the change of the read-out against control, counted positive when it falls. Usually kcat stands for the number of substrate molecules converted per active site and unit of time at saturation. A word on the Km: it is the substrate concentration at which the rate is half of its maximum.

The source of these data is ChEMBL document CHEMBL4390681, “Novel allosteric covalent inhibitors of bifunctional Cryptosporidium hominis TS-DHFR from parasitic protozoa identified by virtual screening” (Bioorg Med Chem Lett, 2019).

The source made the active and inactive calls. The rule behind the calls is not given here.

The target of data set [1] is T1, Bifunctional dihydrofolate reductase-thymidylate synthase (Cryptosporidium hominis) (UniProt A0A0S4TER9).
T1 sequence (whole entry): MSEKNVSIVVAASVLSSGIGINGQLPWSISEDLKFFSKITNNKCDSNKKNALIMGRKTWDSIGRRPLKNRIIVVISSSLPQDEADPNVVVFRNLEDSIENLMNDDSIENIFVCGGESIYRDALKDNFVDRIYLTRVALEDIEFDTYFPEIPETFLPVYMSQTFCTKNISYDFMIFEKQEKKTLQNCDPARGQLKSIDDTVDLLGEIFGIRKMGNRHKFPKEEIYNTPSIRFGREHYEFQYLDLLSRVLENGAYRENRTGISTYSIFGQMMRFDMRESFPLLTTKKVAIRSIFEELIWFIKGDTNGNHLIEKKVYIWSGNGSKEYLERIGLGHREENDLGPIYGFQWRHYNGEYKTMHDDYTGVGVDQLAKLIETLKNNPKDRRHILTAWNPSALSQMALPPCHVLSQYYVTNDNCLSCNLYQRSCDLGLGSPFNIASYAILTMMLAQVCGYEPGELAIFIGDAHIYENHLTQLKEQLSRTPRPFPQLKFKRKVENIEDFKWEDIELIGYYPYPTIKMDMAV
The data set can be described thus: Inhibition of recombinant Cryptosporidium hominis TS-DHFR expressed in Escherichia coli PA414 assessed as reduction in DHFR steady state activity at 500 uM using [3',5',7,9-3H]-H2folate as substrate preincubated for 10 mins before NADPH addition for 5 mins followed by substrate addition and measured after 5 mins by NADPH based radiometric chemical quench assay relative to control. The essentials:
(§1)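 Radiometric DHFR steady-state activity assay on recombinant ChTS-DHFR. Compound was incubated with the enzyme for 10 min before the reaction was started. Single-point screen was at 500 µM, and dose-dependence was also assessed. Activity is expressed as percent of control.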

Data set [2] has as its system T2, Bifunctional dihydrofolate reductase-thymidylate synthase (Cryptosporidium hominis), A0A0S4TER9 [C44S].
T2 sequence (whole entry): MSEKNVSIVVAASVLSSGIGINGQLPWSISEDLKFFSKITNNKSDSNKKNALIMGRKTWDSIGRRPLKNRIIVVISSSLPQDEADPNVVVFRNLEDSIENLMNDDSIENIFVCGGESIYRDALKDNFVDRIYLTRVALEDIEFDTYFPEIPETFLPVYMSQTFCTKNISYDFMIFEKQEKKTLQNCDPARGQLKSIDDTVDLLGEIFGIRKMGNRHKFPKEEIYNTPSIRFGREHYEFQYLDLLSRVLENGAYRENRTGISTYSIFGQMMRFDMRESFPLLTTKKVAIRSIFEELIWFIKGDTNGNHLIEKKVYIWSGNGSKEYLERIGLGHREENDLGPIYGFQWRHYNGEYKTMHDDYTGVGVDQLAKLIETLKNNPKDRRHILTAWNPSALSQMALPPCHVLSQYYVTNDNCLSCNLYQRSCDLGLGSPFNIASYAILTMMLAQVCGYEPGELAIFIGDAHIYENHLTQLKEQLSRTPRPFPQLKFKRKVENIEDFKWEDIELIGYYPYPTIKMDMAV
Put plainly: Inhibition of recombinant Cryptosporidium hominis TS-DHFR Cys44Ser mutant expressed in Escherichia coli PA414 assessed as reduction in DHFR steady state activity at 500 uM using [3',5',7,9-3H]-H2folate as substrate preincubated for 16 hrs before NADPH addition for 5 mins followed by substrate addition and measured after 5 mins by NADPH based radiometric chemical quench assay relative to control. Summed up: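 Wild-type and Cys44Ser mutant ChTS-DHFR, each incubated 16 h with compound before the radiometric DHFR reaction was started. Read-out was percent DHFR activity.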

Data set [3] addresses T3, Dihydrofolate reductase (Homo sapiens) (UniProt P00374).
T3 sequence (whole entry): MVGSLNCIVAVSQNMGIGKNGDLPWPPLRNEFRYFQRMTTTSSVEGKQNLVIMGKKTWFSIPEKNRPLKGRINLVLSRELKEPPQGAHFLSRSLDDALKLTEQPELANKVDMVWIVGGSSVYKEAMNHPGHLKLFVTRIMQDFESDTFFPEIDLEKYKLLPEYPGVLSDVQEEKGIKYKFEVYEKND
Put plainly: Inhibition of human DHFR assessed as decrease in DHFR steady state activity at 500 uM using [3',5',7,9-3H]-H2folate as substrate preincubated for 16 hrs before NADPH addition incubated for 5 mins followed by substrate addition and measured after 5 mins by NADPH based radiometric chemical quench assay relative to control. Summed up: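 Radiometric DHFR steady-state assay with human DHFR. Compound and enzyme were incubated for 16 h before the reaction was started. Percent inhibition was read relative to control.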

Data set [4] has as its target T1, Bifunctional dihydrofolate reductase-thymidylate synthase (Cryptosporidium hominis). Put plainly: Inhibition of recombinant Cryptosporidium hominis TS-DHFR expressed in Escherichia coli PA414 assessed as reduction in DHFR steady state activity at 500 uM using [3',5',7,9-3H]-H2folate as substrate preincubated for 1 hr to 72 hrs before NADPH addition for 5 mins followed by substrate addition and measured after 5 mins by NADPH based radiometric chemical quench assay relative to control. Particulars: TDE = time-dependent effect. The essentials:
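Compound at 500 µM was incubated with ChTS-DHFR for 1 h, 16 h, 48 h or 72 h before the radiometric DHFR reaction was initiated, to follow time-dependent inhibition. The standard assay uses a 10 min incubation.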

Data set [5] has the same target. The data set can be described thus: Inhibition of recombinant Cryptosporidium hominis TS-DHFR expressed in Escherichia coli PA414 assessed as reduction in DHFR steady state activity using [3',5',7,9-3H]-H2folate as substrate preincubated for 10 mins before NADPH addition for 5 mins followed by substrate addition and measured after 5 mins by NADPH based radiometric chemical quench assay relative to control. Summed up: as §1

Data set [6] in a line: Solubility of the compound at >500 uM. The data set is classed as physicochemical.
Data set [7] addresses T1, Bifunctional dihydrofolate reductase-thymidylate synthase (Cryptosporidium hominis). Put plainly: Mixed noncompetitive inhibition of recombinant Cryptosporidium hominis TS-DHFR expressed in Escherichia coli PA414 assessed as Kobs at 250 uM […] preincubated for 10 mins before NADPH addition for 5 mins followed by substrate addition and measured after 5 mins by Lineweaver-Burk plot analysis (reference value: 1.98 +/- 0.09 /s).

Data set [8] has the same target. Put plainly: Inhibition of recombinant Cryptosporidium hominis TS-DHFR expressed in Escherichia coli PA414 assessed as decrease in TS activity.
The target is the same in data set [9]. Put plainly: Mixed noncompetitive inhibition of recombinant Cryptosporidium hominis TS-DHFR expressed in Escherichia coli PA414 assessed as Kobs at 100 uM […] preincubated for 10 mins before NADPH addition for 5 mins followed by substrate addition and measured after 5 mins by Lineweaver-Burk plot analysis (reference value: 1.98 +/- 0.09 /s).
Compound in data set [10]: Cc1cc(Br)ccc1NC(=S)Nc1cccc(NC(=O)c2ccccc2O)c1
Put plainly: Mixed noncompetitive inhibition of recombinant Cryptosporidium hominis TS-DHFR expressed in Escherichia coli PA414 assessed as substrate Kcat at 250 uM using varying levels of [3',5',7,9-3H]-H2folate as substrate preincubated for 10 mins before NADPH addition for 5 mins followed by substrate addition and measured after 5 mins by Lineweaver-Burk plot analysis (reference value: 2.17 +/- 0.04 /s).

Compound in data set [11]: Cc1cc(Br)ccc1NC(=S)Nc1cccc(NC(=O)c2ccccc2O)c1
The data set can be described thus: Mixed noncompetitive inhibition of recombinant Cryptosporidium hominis TS-DHFR expressed in Escherichia coli PA414 assessed as substrate Km at 250 uM using varying levels of [3',5',7,9-3H]-H2folate as substrate preincubated for 10 mins before NADPH addition for 5 mins followed by substrate addition and measured after 5 mins by Lineweaver-Burk plot analysis (reference value: 1.2 +/- 0.2 uM).

Compound in data set [12]: Cc1cc(Br)ccc1NC(=S)Nc1cccc(NC(=O)c2ccccc2O)c1
Put plainly: Mixed noncompetitive inhibition of recombinant Cryptosporidium hominis TS-DHFR expressed in Escherichia coli PA414 assessed as substrate Km at 100 uM using varying levels of [3',5',7,9-3H]-H2folate as substrate preincubated for 10 mins before NADPH addition for 5 mins followed by substrate addition and measured after 5 mins by Lineweaver-Burk plot analysis (reference value: 1.2 +/- 0.2 uM).

Compound in data set [13]: Cc1cc(Br)ccc1NC(=S)Nc1cccc(NC(=O)c2ccccc2O)c1
The data set can be described thus: Mixed noncompetitive inhibition of recombinant Cryptosporidium hominis TS-DHFR expressed in Escherichia coli PA414 assessed as substrate Kcat at 100 uM using varying levels of [3',5',7,9-3H]-H2folate as substrate preincubated for 10 mins before NADPH addition for 5 mins followed by substrate addition and measured after 5 mins by Lineweaver-Burk plot analysis (reference value: 2.17 +/- 0.04 /s).

As for `COc1cc(C(F)(F)F)c(C(N)=O)cn1`, the inhibition in [1] was 0.29%. As for `CCOC(=O)C(=CNNC(=O)[C@@H]1[C@@H](C(=O)O)[C@H]2C=C[C@@H]1C2)C(=O)OCC`, in [1], the inhibition is -4.4%.

In the case of `Nc1cc(NC(=O)c2ccccc2O)ccc1Cl`, in data set [1], the inhibition was -1.3%. `Nc1cccc(NC(=O)c2ccccc2O)c1`: the inhibition in data set [1] was -1.3%. Still for that read-out and setting: under `O=C(Nc1cc(C(F)(F)F)cc(C(F)(F)F)c1)c1cc(Br)ccc1O` stands 24.4%; under `O=C(Nc1ccc(Cl)cc1)c1cc(Br)ccc1O`, 11.1%. Take `O=C(Nc1cccc(S)c1)c1cc(Br)ccc1O`: the inhibition result in data set [2] is “inactive”. For the same molecule, the inhibition in [3] is 95%; in [1] (TDE = time-dependent effect), “Tde”; in data set [4], “Tde”. Consider `O=C(Nc1ccc(Br)cc1)c1ccccc1O`, for which the inhibition in data set [1] turned out to be 8.8%. In the case of `Cc1ccc(C(=O)Nc2cc(Cl)cc(Cl)c2)c(O)c1`, the inhibition entry in data set [2] is “inactive”. Further, the inhibition entry in data set [5] is “Dose-dependent effect”; in data set [1] it was 61%. Besides, the solubility result in data set [6] is given as “Insoluble”. For `O=C(Nc1ccc(F)cc1)c1cc(Br)ccc1O`, the inhibition in data set [1] came to 20%. In the case of `COc1ccc(Br)c(OC)c1C(=O)NC(=O)Nc1cc(Cl)cc(Cl)c1`, the inhibition in [1] came to 7.9%. With `NCc1ccc(NC(=O)c2ccccc2O)cc1`, in data set [1], the inhibition worked out at 1.1%.

As for `CC(=O)C[C@@]1(O)C(=O)Nc2ccc(F)cc21`, the inhibition in data set [1] was -6%. As for `O=C(O)C[C@@H]1SC(c2ccc3c(c2)OCO3)=NC1=O`, the inhibition in [1] is -0.67%. With `NC(=S)Cc1c(Cl)sc2ccc(Cl)cc12`, in [1], the inhibition was found to be 32.6%.

For the molecule `O=C(Nc1cc(Cl)cc(Cl)c1)c1ccccc1O`, in [1], the inhibition was found to be 9.8%. In the case of `O=C(NNC(=O)c1ccccc1CO)c1ccc(Cl)c(Cl)c1`, the inhibition in data set [1] is 21.2%. Turning to `O=C(NCc1cccs1)c1ccc2nccnc2c1`, the inhibition in data set [1] amounted to 2%. Take `O=C1NC(=S)NC(=O)C1=Cc1c[nH]c2ccccc12`: in data set [1], the inhibition was -1.6%. On to `O=C(Nc1ccc(Cl)cc1)c1cc(I)ccc1O`, for which the inhibition result was “Dose-dependent effect” in data set [5] and 47% in data set [1]. Moreover, the solubility entry in [6] was “Insoluble”.

Turning to `O=c1ccn([C@H]2C[C@H](O)[C@@H](CO)O2)c(=O)[nH]1`, the inhibition in data set [1] is -5.3%. Regarding `O=C(Nc1cc(Cl)cc(Cl)c1)c1cc(Br)ccc1O`, the inhibition entry was “Dose-dependent effect” in data set [5] and 49% in data set [1]. Moreover, the solubility result in data set [6] is “Insoluble”.

Turning to `CCOC(=O)C1=C(C)NC(C)=C(C(=O)OCC)C1c1ccc2c(c1)OCO2`, in data set [1], the inhibition is -7.9%. On to `CNC(=O)c1ccc(NC(=O)c2ccccc2O)cc1`, for which, in [1], the inhibition was determined as 14.7%. Turning to `O=C(O)c1nccnc1-c1nc(=O)c2ccccc2[nH]1`, the inhibition in data set [1] is -4.4%. Take `Oc1nc2ccccc2nc1O`: the inhibition in data set [1] is -2.6%.

Turning to `O=C(Nc1ccc(F)c(Cl)c1)c1cc(Br)ccc1O`, the inhibition entry is “Dose-dependent effect” in data set [5] and 61% in data set [1]. The solubility result in data set [6] is reported as “Insoluble”. For `Cc1cc(Br)ccc1NC(=S)Nc1cccc(NC(=O)c2ccccc2O)c1`, the inhibition result is “Dose-dependent effect” in [5] and 52.2% in [1]. Moreover, the solubility entry in [6] is “Insoluble”. For the same molecule, the K amounted to 1.33 s⁻¹ in [7] and 1.6 s⁻¹ in [9]. Further, in [8], the inhibition entry is “inactive”. With `O=C(Nc1ccccc1O)c1ccc(Br)cc1O`, the inhibition in data set [1] is -0.176%. On to `O=C(Nc1cccc(Cl)c1)c1cc(Cl)ccc1O`, for which the inhibition result in [5] is “Dose-dependent effect”; in [1], 54%. In [6], the solubility result is on record as “Insoluble”. As to `Cc1cc2c(cc1C)N[C@H](C)CC(=O)N2`, the inhibition in [1] is -3.8%.

B1: Bifunctional dihydrofolate reductase-thymidylate synthase (Cryptosporidium hominis), A0A0S4TER9 (protein)
chain: MSEKNVSIVVAASVLSSGIGINGQLPWSISEDLKFFSKITNNKCDSNKKNALIMGRKTWDSIGRRPLKNRIIVVISSSLPQDEADPNVVVFRNLEDSIENLMNDDSIENIFVCGGESIYRDALKDNFVDRIYLTRVALEDIEFDTYFPEIPETFLPVYMSQTFCTKNISYDFMIFEKQEKKTLQNCDPARGQLKSIDDTVDLLGEIFGIRKMGNRHKFPKEEIYNTPSIRFGREHYEFQYLDLLSRVLENGAYRENRTGISTYSIFGQMMRFDMRESFPLLTTKKVAIRSIFEELIWFIKGDTNGNHLIEKKVYIWSGNGSKEYLERIGLGHREENDLGPIYGFQWRHYNGEYKTMHDDYTGVGVDQLAKLIETLKNNPKDRRHILTAWNPSALSQMALPPCHVLSQYYVTNDNCLSCNLYQRSCDLGLGSPFNIASYAILTMMLAQVCGYEPGELAIFIGDAHIYENHLTQLKEQLSRTPRPFPQLKFKRKVENIEDFKWEDIELIGYYPYPTIKMDMAV
B1: the kcat in [10] was determined as 1.2 s⁻¹; in data set [13], 1.9 s⁻¹. In addition, the values for the Km in [11] and in data set [12] were 1.4 µM and 1.3 µM, respectively.
